Source: PubChem BioAssay (The Scripps Research Institute Molecular Screening Center)
In the library only some 1.9% were active in any assay of this set; here they are far more common.
M5 antag: antagonists of human muscarinic M5 receptor (CHRM5); P08912; CHO-hM5 cells, Fluo-8 calcium fluorescence, ACh EC80; inhibition, % at 3 µM; actives 0.59% (n = 360,000); AID 624040;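 active means inhibition above a per-plate cutoff, the mean of that plate's test compounds plus 3 SD, cut at about 27% in these data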;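 further: 0% = acetylcholine EC80 with DMSO and 100% = DMSO without agonist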
Target sequence (P08912 whole entry, looked up): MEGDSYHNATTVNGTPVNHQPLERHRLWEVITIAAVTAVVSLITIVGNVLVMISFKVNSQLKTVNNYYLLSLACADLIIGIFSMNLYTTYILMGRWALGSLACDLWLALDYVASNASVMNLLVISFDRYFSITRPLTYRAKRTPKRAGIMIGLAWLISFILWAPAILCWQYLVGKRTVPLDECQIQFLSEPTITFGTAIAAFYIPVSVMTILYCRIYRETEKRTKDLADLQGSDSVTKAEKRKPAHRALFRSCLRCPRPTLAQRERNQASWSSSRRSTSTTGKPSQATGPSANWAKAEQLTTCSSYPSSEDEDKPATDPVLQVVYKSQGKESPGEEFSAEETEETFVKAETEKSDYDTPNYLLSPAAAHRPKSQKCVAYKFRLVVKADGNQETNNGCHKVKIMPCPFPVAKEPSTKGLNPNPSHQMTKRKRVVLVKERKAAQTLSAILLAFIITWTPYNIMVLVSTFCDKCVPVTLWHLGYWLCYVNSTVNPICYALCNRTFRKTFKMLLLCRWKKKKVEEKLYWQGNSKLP
CHRM5 PAM: positive allosteric modulators of human muscarinic M5 receptor. P08912. CHO-K1 hM5, Fluo-8 calcium, ACh EC20 PAM; 0% = ACh EC20, 100% = ACh EC100. activation, % at 3 µM. actives 0.3% (n = 360,000);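 active means activation above the run cutoff, the mean activation of all test compounds plus 3 SD, cut at about 18% in these data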
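Replicates: One well per compound, no replicates | System: Human M5 receptor in CHO-K1 cells | Benchmarks: Low control EC20 acetylcholine (0%), high control EC100 acetylcholine (100%) | Probe or stimulus: Acetylcholine, EC20 level | Times: Fluo-8 loading 80 min at 37 °C plus 30 min room temperature | Signal: Intracellular calcium via Fluo-8 fluorescence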
M4 ag: CHRM4 agonism in calcium assay; P08173; CHO-K1 hM4/Gqi5, Fluo-8 calcium fluorescence; vehicle 0%, full acetylcholine response 100%; activation, % at 3 µM; actives 0.14% (n = 360,000);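 active means activation above the run mean over all test wells plus 3 SD, cut at about 32% in these data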;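 further: peak over basal fluorescence ratio per well then scaled between controls; 0% = DMSO wells and 100% = acetylcholine at EC100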
M5 ag: CHRM5 agonism in calcium assay; actives 0.19% (n = 360,000); activation, % at 3 µM; AID 624037; P08912; CHO-K1 hM5 cells, Fluo-8 calcium fluorescence; 0% DMSO wells, 100% maximal acetylcholine response;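 active means activation above the run's mean over test compounds plus 3 SD, cut at about 23% in these data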;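 further: signal is peak over basal fluorescence ratio across the kinetic read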
M4 PAM: CHRM4 positive allosteric modulation | actives 0.4% (n = 360,000) | P08173 | activation, % at 3 µM | CHO-K1 hM4/Gqi5, Fluo-8 calcium fluorescence, ACh EC20; 0% = ACh EC20, 100% = maximal ACh | AID 624126;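 active means activation above its plate's cutoff, the mean activation of sample wells plus 3 SD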
CHRM4 antagonist: antagonists of human muscarinic M4 receptor (CHRM4); P08173; CHO-hM4 cells, ACh EC80, Fluo-8 calcium fluorescence; inhibition, % at 3 µM; actives 0.73% (n = 360,000); AID 624125;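 active means inhibition above its plate's cutoff, the mean inhibition of sample wells plus 3 SD, cut at about 27% in these data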;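 further: 0% = acetylcholine EC80 with DMSO and 100% = DMSO without agonist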
Active calls of the source: *.

SMILES	M5 antag	CHRM5 PAM	M4 ag	M5 ag	M4 PAM	CHRM4 antagonist
N#C/C(=C\c1ccc(N2CCOCC2)o1)C(=O)Nc1ccc(O)cc1	13	-10	10	24*	-5	-3
CCOc1ccccc1N1CCN(CC(=O)N(C)CC(=O)Nc2ccccc2CC)CC1	-3	-3	2	-1	-1	-9
O=C(C=Cc1ccccn1)c1ccccc1	-32	29*	2	9	5	-9
Cc1ccc(/C=N/NC(=O)NC2CCCCC2)o1	4	-12	3	-1	-6	8
COc1cccc(CC(=O)OCC(=O)NC2CCCC2)c1	9	-4	1	2	14	-11
C/C(=N\Nc1nc2ccccc2s1)c1cccs1	-4	3	-1	-1	0	-6
CC(=O)C1(O)CCC2C3CC(C)C4=CC(=O)CCC4(C)C3CCC21C (stereo unspecified)	-8	-1	4	0	-7	44*
C=CCN(CC=C)C(=O)Nc1ccc2nc(C)sc2c1	-2	1	3	2	21*	-7
CS(=O)(=O)c1ccc(C(=O)OCC(=O)NCc2cccs2)cc1[N+](=O)[O-]	16	7	1	0	6	-7
Cc1ccc(C(=O)c2sc3nc4c(cc3c2N)CCC4)cc1	-4	5	1	-1	21*	-6
COc1cc(C(=O)NCc2ccccc2)ccc1OC(F)F	10	-6	0	-2	3	-1
c1ccc(Nc2nc(N3CCNCC3)nc(N3CCOCC3)n2)cc1	5	-6	1	-1	5	-9
COc1cccc(CNc2nc3cc(-c4ccccc4C)sc3c(=O)n2C)c1OC	-4	4	1	-2	3	-15
CCCc1nc2ccc(Cl)cn2c1Cc1ccccc1OC	12	3	-2	-4	-5	-4
N#Cc1c(-c2ccccc2Cl)cc(C2CC2)nc1N	-3	2	62*	56*	7	-14
COc1cc(/C=C2\SC(=S)N(NS(=O)(=O)c3ccccc3)C2=O)ccc1O	13	-6	10	12	-8	3
COC(=O)[C@H](C)NC(=O)NC(C)CCc1ccccc1 (stereo partly specified)	3	2	2	-2	20*	-1
COc1cccc(NC(=S)NC(=O)Cc2ccc(Cl)cc2)c1	12	1	29	36*	-5	0
COc1cc(C(O)c2nc(-c3cccs3)cs2)ccc1F (stereo unspecified)	-1	-6	4	3	-4	1
CCc1ccccc1NC(=O)c1ccc(CN2CCC(Cc3ccccc3)CC2)cc1	14	-26	6	-4	-21	36*
COCC(=O)N(Cc1cc2cc(C)ccc2[nH]c1=O)c1ccccc1	-2	6	2	0	23*	-21
COc1ccc(CCNC(=O)c2ccc3c(c2)N(Cc2ccc(C)cc2)CCS3)cc1OC	39*	-16	5	-9	-9	6
CN(C)CCCN1c2ccccc2Sc2ccc3ccccc3c21	55*	-44	12	-12	-12	27*
CCC1=C(OC(=O)N(CC)CC)N2C(=O)OC(=NCC3CC3)[C@]2(Cc2ccccc2)[C@H]2C1=CC[C@H]1C(=O)NC(=O)[C@H]12	2	-4	3	-1	18	-13
O=C(NCCN1CCCC1)c1ccc(Cn2c(=S)[nH]c3ccc(Br)cc3c2=O)cc1	26	-33	6	46*	-13	1
SMILES	M5 antag	CHRM5 PAM	M4 ag	M5 ag	M4 PAM	CHRM4 antagonist
CCCCCC(=O)N/N=C(\C)c1ccc(Cl)cc1	1	4	2	-2	6	-9
O=[N+]([O-])c1ccc(CSc2nnc(-c3cccnc3)o2)cc1	-11	22*	-1	6	-5	5
COc1ccc(NC(=O)c2ccc3c(c2)OCO3)cc1Cl	-3	29*	4	1	5	-9
Cc1ccc(S(=O)(=O)N2[C@@H](c3ccc(Cl)cc3)C(C(=O)OC(C)(C)C)=CC[C@H]2c2ccc(Cl)c(Cl)c2)cc1	3	-4	1	1	15	-6
c1ccc(-c2noc(-c3cccc4ccccc34)n2)cc1	4	8	0	-1	16*	-10
O=C(Nc1ccncc1)Nc1cccc(C(F)(F)F)c1	25	-12	18	11	-6	5
COCCNC(=O)C1CCCN(Cc2ccccc2)CC1 (stereo unspecified)	7	0	0	-1	4	-12
CC(C)CNS(=O)(=O)c1ccc(CCC(=O)NC2CCCCC2)cc1	-14	20*	2	7	1	-8
O=[N+]([O-])c1ccc(C[n+]2cccc3c4ccccc4ccc32)cc1	14	3	1	-8	-5	0
CCC(C)(C)NC(=O)C(c1ccco1)N(C(=O)CNC(=O)c1cccs1)c1cccnc1 (stereo unspecified)	29*	29*	6	-1	4	-12
CN(C)CCNc1ccc(Cl)cc1[N+](=O)[O-]	30*	-19	1	-10	-13	9
Cc1cc(-c2ccccc2)[nH]c(=O)c1S(=O)(=O)c1ccc(Cl)cc1	4	-3	0	2	6	5
COc1cc(C=O)ccc1OCCCOc1ccccc1[N+](=O)[O-]	8	-7	8	-1	-3	1
CC(/C=N/NC(=O)Cn1nccc1C)=C\c1ccc(C(C)C)cc1	-3	1	-1	-3	-6	30*
CC1(c2ccc3ccccc3c2)NC(=O)N(CC(=O)Nc2ncccc2O)C1=O (stereo unspecified)	0	1	1	4	-2	11
Cn1c(SCc2ccccc2)nnc1-c1ccc(O)cc1	-12	3	1	-3	2	-8
CCN(CCCNC(=O)CNC(=O)c1nn(-c2ccc(OC)cc2)c(=O)c2ccccc12)c1cccc(C)c1	29*	-11	11	-4	-24	12
